# According to ChEMBL document CHEMBL1121612, “Ivermectin, a new broad-spectrum antiparasitic agent” (1980):
# Experiments:
# Format in all cases: functional
# Ovis aries [1] = experiment: Activity against adult gastrointestinal helminths of experimentally infected sheep on oral administration of Cooperia species at 0.1 mg/kg.
# Procedure, shortened: (§1)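 Sheep were given the compound orally, each at one dose, with concurrent experimental infections of six adult gastrointestinal nematode species. Efficacy against adult worms was recorded as a categorical score for each species.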
# Ovis aries [2] = experiment: Activity against adult gastrointestinal helminths of experimentally infected sheep on oral administration of Haemonchus contortus at 0.1 mg/kg.
# Procedure, shortened: (§2)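 Sheep were given the compound orally, each at one dose, with experimental infections of six gastrointestinal nematode species. The Haemonchus contortus and Trichostrongylus colubriformis strains were benzimidazole-resistant. Efficacy against adult worms was recorded as a categorical score.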
# Ovis aries [3] = experiment: Activity against adult gastrointestinal helminths of experimentally infected sheep on oral administration of Trichostrongylus colubriformis at 0.1 mg/kg.; procedure, shortened: as §2
# Ovis aries [4] = experiment: Activity against adult gastrointestinal helminths of experimentally infected sheep on oral administration of Trichostrongylus axei at 0.1 mg/kg.; procedure, shortened: as §1
# Ovis aries [5] = experiment: Activity against adult gastrointestinal helminths of experimentally infected sheep on oral administration of Ostertagia circumcincta at 0.1 mg/kg.; procedure, shortened: as §1
# Ovis aries [6] = experiment: Activity against adult gastrointestinal helminths of experimentally infected sheep on oral administration of Oesophagostomum columbianum at 0.1 mg/kg.; procedure, shortened: as §1
# Ovis aries [7] = experiment: Activity against adult gastrointestinal helminths of experimentally infected sheep on oral administration of Oesophagostomum columbianum at 0.2 mg/kg.; procedure, shortened: as §1
# Ovis aries [8] = experiment: Activity against adult gastrointestinal helminths of experimentally infected sheep on oral administration of Haemonchus contortus at 0.2 mg/kg.; procedure, shortened: as §2
# Ovis aries [9] = experiment: Activity against adult gastrointestinal helminths of experimentally infected sheep on oral administration of Trichostrongylus axei at 0.2 mg/kg.; procedure, shortened: as §1
# Ovis aries [10] = experiment: Activity against adult gastrointestinal helminths of experimentally infected sheep on oral administration of Trichostrongylus colubriformis at 0.2 mg/kg.; procedure, shortened: as §2
# Ovis aries [11] = experiment: Activity against adult gastrointestinal helminths of experimentally infected sheep on oral administration of Cooperia species at 0.2 mg/kg.; procedure, shortened: as §1
# Ovis aries [12] = experiment: Activity against adult gastrointestinal helminths of experimentally infected sheep on oral administration of Ostertagia circumcincta at 0.2 mg/kg.; procedure, shortened: as §1
# Ovis aries [13] = experiment: Activity against adult gastrointestinal helminths of experimentally infected sheep on oral administration of Trichostrongylus colubriformis at 0.3 mg/kg.; procedure, shortened: as §2
# Ovis aries [14] = experiment: Activity against adult gastrointestinal helminths of experimentally infected sheep on oral administration of Cooperia species at 0.3 mg/kg; 75-90; procedure, shortened: as §1
# Ovis aries [15] = experiment: Activity against adult gastrointestinal helminths of experimentally infected sheep on oral administration of Haemonchus contortus at 0.3 mg/kg.; procedure, shortened: as §2
# Ovis aries [16] = experiment: Activity against adult gastrointestinal helminths of experimentally infected sheep on oral administration of Trichostrongylus axei at 0.3 mg/kg.; procedure, shortened: as §1
# Ovis aries [17] = experiment: Activity against adult gastrointestinal helminths of experimentally infected sheep on oral administration of Ostertagia circumcincta at 0.3 mg/kg.; procedure, shortened: as §1
# Ovis aries [18] = experiment: Activity against adult gastrointestinal helminths of experimentally infected sheep on oral administration of Oesophagostomum columbianum at 0.3 mg/kg.; procedure, shortened: as §1
# Ovis aries [19] = experiment: Activity against adult gastrointestinal helminths of experimentally infected sheep on oral administration of Ostertagia circumcincta at 0.1 mg/kg; 75-90; procedure, shortened: as §1
# Ovis aries [20] = experiment: Activity against adult gastrointestinal helminths of experimentally infected sheep on oral administration of Haemonchus contortus at 0.1 mg/kg; 75-90; procedure, shortened: as §2
# Ovis aries [21] = experiment: Activity against adult gastrointestinal helminths of experimentally infected sheep on oral administration of Cooperia species at 0.1 mg/kg; 75-90; procedure, shortened: as §1
# Ovis aries [22] = experiment: Activity against adult gastrointestinal helminths of experimentally infected sheep on oral administration of Cooperia species at 0.05 mg/kg.
# Ovis aries [23] = experiment: Activity against adult gastrointestinal helminths of experimentally infected sheep on oral administration of Ostertagia circumcincta at 0.05 mg/kg.
# Ovis aries [24] = experiment: Activity against adult gastrointestinal helminths of experimentally infected sheep on oral administration of Trichostrongylus colubriformis at 0.05 mg/kg.
# Procedure, shortened: (§3)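 Sheep were experimentally infected with benzimidazole-resistant isolates of this species among six gastrointestinal helminths and dosed orally. Efficacy against the adult worms was scored per species.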
# Ovis aries [25] = experiment: Activity against adult gastrointestinal helminths of experimentally infected sheep on oral administration of Trichostrongylus axei at 0.05 mg/kg.
# Ovis aries [26] = experiment: Activity against adult gastrointestinal helminths of experimentally infected sheep on oral administration of Haemonchus contortus at 0.05 mg/kg.; procedure, shortened: as §3
# Ovis aries [27] = experiment: Activity against adult gastrointestinal helminths of experimentally infected sheep on oral administration of Oesophagostomum columbianum at 0.05 mg/kg.
# Ovis aries [28] = experiment: Activity against adult gastrointestinal helminths of experimentally infected sheep on oral administration of Trichostrongylus axei at 0.15 mg/kg.; procedure, shortened: as §1
# Ovis aries [29] = experiment: Activity against adult gastrointestinal helminths of experimentally infected sheep on oral administration of Oesophagostomum columbianum at 0.15 mg/kg.; procedure, shortened: as §1
# Ovis aries [30] = experiment: Activity against adult gastrointestinal helminths of experimentally infected sheep on oral administration of Trichostrongylus colubriformis at 0.15 mg/kg.; procedure, shortened: as §2
# Ovis aries [31] = experiment: Activity against adult gastrointestinal helminths of experimentally infected sheep on oral administration of Ostertagia circumcincta at 0.15 mg/kg; 75-90; procedure, shortened: as §1
# Ovis aries [32] = experiment: Activity against adult gastrointestinal helminths of experimentally infected sheep on oral administration of Cooperia species at 0.15 mg/kg.; procedure, shortened: as §1
# Ovis aries [33] = experiment: Activity against adult gastrointestinal helminths of experimentally infected sheep on oral administration of Haemonchus contortus at 0.15 mg/kg 75-90; procedure, shortened: as §2
# Ovis aries [34] = experiment: Activity against adult gastrointestinal helminths of experimentally infected sheep on oral administration of Trichostrongylus axei at 3.0 mg/kg.; procedure, shortened: as §1
# Ovis aries [35] = experiment: Activity against adult gastrointestinal helminths of experimentally infected sheep on oral administration of Trichostrongylus colubriformis at 3.0 mg/kg.; procedure, shortened: as §2
# Ovis aries [36] = experiment: Activity against adult gastrointestinal helminths of experimentally infected sheep on oral administration of Ostertagia circumcincta at 3.0 mg/kg; 75-90; procedure, shortened: as §1
# Ovis aries [37] = experiment: Activity against adult gastrointestinal helminths of experimentally infected sheep on oral administration of Oesophagostomum columbianum at 3.0 mg/kg.; procedure, shortened: as §1
# Ovis aries [38] = experiment: Activity against adult gastrointestinal helminths of experimentally infected sheep on oral administration of Cooperia species at 3.0 mg/kg; 50-74; procedure, shortened: as §1
# Ovis aries [39] = experiment: Activity against adult gastrointestinal helminths of experimentally infected sheep on oral administration of Haemonchus contortus at 3.0 mg/kg; 50-74; procedure, shortened: as §2
# Ovis aries [40] = experiment: Activity against adult gastrointestinal helminths of experimentally infected sheep on oral administration of Cooperia species at 0.3 mg/kg.; procedure, shortened: as §1
# Ovis aries [41] = experiment: Activity against adult gastrointestinal helminths of experimentally infected sheep on oral administration of Trichostrongylus colubriformis at 0.3 mg/kg; 50-74; procedure, shortened: as §2
# Ovis aries [42] = experiment: Activity against adult gastrointestinal helminths of experimentally infected sheep on oral administration of Ostertagia circumcincta at 0.3 mg/kg; 75-90; procedure, shortened: as §1
# Ovis aries [43] = experiment: Activity against adult gastrointestinal helminths of experimentally infected sheep on oral administration of Trichostrongylus axei at 0.2 mg/kg; 50-74; procedure, shortened: as §1
structure (smiles),measurement,setting,value
CC[C@H](C)[C@H]1O[C@]2(CC(O)[C@@H]1C)C[C@@H]1C[C@@H](C/C=C(\C)[C@@H](OC3CC(OC)C(OC4CC(OC)C(O)C(C)O4)C(C)O3)[C@@H](C)/C=C/C=C3\CO[C@@H]4[C@H](OC)C(C)=C[C@@H](C(=O)O1)[C@]34O)O2 (stereo not given in full) [AVERMECTIN A2],Efficacy,Ovis aries [1],<50%
same,Efficacy,Ovis aries [2],>90%
same,Efficacy,Ovis aries [3],>90%
same,Efficacy,Ovis aries [4],>90%
same,Efficacy,Ovis aries [5],>90%
same,Efficacy,Ovis aries [6],>90%
COC1CC(O[C@@H]2/C(C)=C/C[C@@H]3C[C@@H](C[C@]4(CC(O)[C@H](C)[C@@H](C(C)C)O4)O3)OC(=O)[C@@H]3C=C(C)[C@@H](O)[C@H]4OC/C(=C\C=C\[C@@H]2C)[C@]43O)OC(C)C1O (stereo not given in full) [AVERMECTIN B2 MONOSACCHARIDE],Efficacy,Ovis aries [7],>90%
same,Efficacy,Ovis aries [8],50%
same,Efficacy,Ovis aries [9],>90%
same,Efficacy,Ovis aries [10],>90%
same,Efficacy,Ovis aries [11],>90%
same,Efficacy,Ovis aries [12],50%
CO[C@H]1C[C@H](O[C@@H]2/C(C)=C/C[C@@H]3C[C@@H](C[C@]4(CC[C@H](C)[C@@H](C(C)C)O4)O3)OC(=O)[C@@H]3C=C(C)[C@@H](O)[C@H]4OC/C(=C\C=C\[C@@H]2C)[C@]43O)O[C@@H](C)[C@@H]1O,Efficacy,Ovis aries [13],>90%
same,Efficacy,Ovis aries [14],75%
same,Efficacy,Ovis aries [15],>90%
same,Efficacy,Ovis aries [16],>90%
same,Efficacy,Ovis aries [17],>90%
same,Efficacy,Ovis aries [18],>90%
CC[C@H](C)[C@H]1O[C@]2(C=C[C@@H]1C)C[C@@H]1C[C@@H](C/C=C(\C)[C@@H](OC3CC(OC)C(OC4CC(OC)C(O)C(C)O4)C(C)O3)[C@@H](C)/C=C/C=C3\CO[C@@H]4[C@H](OC)C(C)=C[C@@H](C(=O)O1)[C@]34O)O2 (stereo not given in full) [AVERMECTIN A1],Efficacy,Ovis aries [19],75%
same,Efficacy,Ovis aries [20],75%
same,Efficacy,Ovis aries [3],<50%
same,Efficacy,Ovis aries [21],75%
same,Efficacy,Ovis aries [4],<50%
same,Efficacy,Ovis aries [6],<50%
CC[C@H](C)[C@H]1O[C@]2(C=C[C@@H]1C)C[C@@H]1C[C@@H](C/C=C(\C)[C@@H](O[C@H]3C[C@H](OC)[C@@H](O[C@H]4C[C@H](OC)[C@@H](O)[C@H](C)O4)[C@H](C)O3)[C@@H](C)/C=C/C=C3\CO[C@@H]4[C@H](O)C(C)=C[C@@H](C(=O)O1)[C@]34O)O2 [ABAMECTIN COMPONENT B1A],Efficacy,Ovis aries [22],>90%
same,Efficacy,Ovis aries [23],>90%
same,Efficacy,Ovis aries [24],>90%
same,Efficacy,Ovis aries [25],>90%
same,Efficacy,Ovis aries [26],>90%
same,Efficacy,Ovis aries [27],>90%
COC1CC(O[C@@H]2/C(C)=C/C[C@@H]3C[C@@H](C[C@]4(C=C[C@H](C)[C@@H](C(C)C)O4)O3)OC(=O)[C@@H]3C=C(C)[C@@H](O)[C@H]4OC/C(=C\C=C\[C@@H]2C)[C@]43O)OC(C)C1O (stereo not given in full) [AVERMECTIN B1 MONOSACCHARIDE],Efficacy,Ovis aries [28],>90%
same,Efficacy,Ovis aries [29],<50%
same,Efficacy,Ovis aries [30],>90%
same,Efficacy,Ovis aries [31],75%
same,Efficacy,Ovis aries [32],>90%
same,Efficacy,Ovis aries [33],75%
CC1=C[C@H]2C(=O)O[C@H]3C[C@@H](C/C=C(\C)[C@@H](O)[C@@H](C)/C=C/C=C4\CO[C@H]([C@@H]1O)[C@@]42O)O[C@@]1(CC[C@H](C)[C@@H](C(C)C)O1)C3,Efficacy,Ovis aries [34],>90%
same,Efficacy,Ovis aries [35],>90%
same,Efficacy,Ovis aries [36],75%
same,Efficacy,Ovis aries [37],>90%
same,Efficacy,Ovis aries [38],50%
same,Efficacy,Ovis aries [39],50%
CC[C@H](C)[C@H]1O[C@]2(CC[C@@H]1C)C[C@@H]1C[C@@H](C/C=C(\C)[C@@H](O[C@H]3C[C@H](OC)[C@@H](O[C@H]4C[C@H](OC)[C@@H](O)[C@H](C)O4)[C@H](C)O3)[C@@H](C)/C=C/C=C3\CO[C@@H]4[C@H](OC)C(C)=C[C@@H](C(=O)O1)[C@]34O)O2,Efficacy,Ovis aries [40],<50%
same,Efficacy,Ovis aries [41],50%
same,Efficacy,Ovis aries [42],75%
same,Efficacy,Ovis aries [15],>90%
same,Efficacy,Ovis aries [16],<50%
same,Efficacy,Ovis aries [18],>90%
CO[C@H]1C[C@H](O[C@H]2[C@H](C)O[C@@H](O[C@@H]3/C(C)=C/C[C@@H]4C[C@@H](C[C@]5(CC[C@H](C)[C@@H](C(C)C)O5)O4)OC(=O)[C@@H]4CC(C)[C@@H](O)[C@H]5OC/C(=C\C=C\[C@@H]3C)[C@]54O)C[C@@H]2OC)O[C@@H](C)[C@@H]1O (stereo not given in full),Efficacy,Ovis aries [7],>90%
same,Efficacy,Ovis aries [43],50%
same,Efficacy,Ovis aries [8],<50%
same,Efficacy,Ovis aries [10],<50%
same,Efficacy,Ovis aries [11],<50%
same,Efficacy,Ovis aries [12],<50%
COC1CC(OC2C(C)OC(O[C@@H]3/C(C)=C/C[C@@H]4C[C@@H](C[C@]5(CC(O)[C@H](C)[C@@H](C(C)C)O5)O4)OC(=O)[C@@H]4C=C(C)[C@@H](O)[C@H]5OC/C(=C\C=C\[C@@H]3C)[C@]54O)CC2OC)OC(C)C1O (stereo not given in full) [AVERMECTIN B2],Efficacy,Ovis aries [1],>90%
same,Efficacy,Ovis aries [2],<50%
same,Efficacy,Ovis aries [3],>90%
same,Efficacy,Ovis aries [4],>90%
same,Efficacy,Ovis aries [5],>90%
same,Efficacy,Ovis aries [6],>90%
